This note sets out measurements from ChEMBL document CHEMBL1135694, “Optimization of alkylidene hydrazide based human glucagon receptor antagonists. Discovery of the highly potent and orally available 3-cyano-4-hydroxybenzoic acid [1-(2,3,5,6-tetramethylbenzyl)-1H-indol-4-ylmethylene]hydrazide” (J Med Chem, 2002).

Series [1] addresses Glucagon receptor (Homo sapiens, UniProt P47871). The series is described as follows: In vitro binding affinity for recombinant human glucagon receptor (hGGR) in BHK cells. It counts as cell-based. Put shortly: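 Membranes (4 µg) from BHK cells expressing the cloned human glucagon receptor. Compounds were diluted in DMSO, and a glucagon standard curve was run. IC50 given as mean ± SD, n = 3.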

For series [2], the species on record is Rattus norvegicus. Put plainly: In vitro metabolic turnover in rat liver microsomes was determined. In kind it is functional. The conditions noted are these: Microsome. The gist of the method: (§1)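 Rat liver microsomes (0.331 mg/mL protein) with 10 µM compound, 1 mM UDP-GA and 1 mM NADPH in KH2PO4 buffer, pH 7.4, at 37 °C. Sampled at 0-30 min (n = 3), stopped with MeCN. Rate was taken from parent disappearance by LC-MS.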
In general terms: Liver microsomes are a subcellular fraction often used to study metabolism.

A short description of series [3]: Half life period after intravenous administration (0.5 mg/kg) in dog was determined. It counts as ADME, organism-based, Canis lupus familiaris. The note with it: in vivo. Put shortly: (§2)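 Four purpose-bred male beagle dogs, 11-19 kg, 15-18 months old. Dosed 0.5 mg/kg intravenously, or 2.0 mg/kg perorally by gavage using the same dosing solution as the iv dose. Blood was sampled at set times from predose to 4 h postdose and assayed by LC-MS-MS. PK parameters were derived by noncompartmental analysis; half-lives are given as harmonic means.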

Series [4] is described as follows: Turnover in rat liver microsomes. In kind it is ADME, Microsome. Put shortly: as §1
Series [5] is filed under the species Rattus norvegicus. Put plainly: Inhibitory activity against glucogon-stimulated glucose production from isolated primary rat hepatocytes. It counts as functional. The note with it: hepatocyte. The gist of the method:
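Hepatocytes came from fed male Sprague-Dawley rats by two-step perfusion and were glycogen-loaded with 15 mM glucose and 10 nM insulin for 24 h. Cells were then given compound (0-1000 nM) plus 0.5 nM glucagon for 70 min in HEPES/bicarbonate buffer with 0.1% HSA, pH 7.4, 37 °C. Released glucose and glycogen were measured. Ki came from Schild analysis; mean ± SEM of four hepatocyte preparations.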

Series [6] in a line: Oral bioavailability in dog. In kind it is ADME, organism-based, Canis lupus familiaris. The note with it: in vivo. Put shortly:
as §2

Series [7] in a line: tmax after peroral administration (2 mg/kg) in dog was determined; range 30-45. In kind it is ADME, organism-based, Canis lupus familiaris. The note with it: in vivo, po. Put shortly: as §2
The target of series [8] is Glucagon receptor (Rattus norvegicus, UniProt P30082). The series is described as follows: (§3) In vitro binding affinity towards rat glucagon receptor.
Chain of Glucagon receptor (Rattus norvegicus, UniProt P30082) (P30082 whole entry): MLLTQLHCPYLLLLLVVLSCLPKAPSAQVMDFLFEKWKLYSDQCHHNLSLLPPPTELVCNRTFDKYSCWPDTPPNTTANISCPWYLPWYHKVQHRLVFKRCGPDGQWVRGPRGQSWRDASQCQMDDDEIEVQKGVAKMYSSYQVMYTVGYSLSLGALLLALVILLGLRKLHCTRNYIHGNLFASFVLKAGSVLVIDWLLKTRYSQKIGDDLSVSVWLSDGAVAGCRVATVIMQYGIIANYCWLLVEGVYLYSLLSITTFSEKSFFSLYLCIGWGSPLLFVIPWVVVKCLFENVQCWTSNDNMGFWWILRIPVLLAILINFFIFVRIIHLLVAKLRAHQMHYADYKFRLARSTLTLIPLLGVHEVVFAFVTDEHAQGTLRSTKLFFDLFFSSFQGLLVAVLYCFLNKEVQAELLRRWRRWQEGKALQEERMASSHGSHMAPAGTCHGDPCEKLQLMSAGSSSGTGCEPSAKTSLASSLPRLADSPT
The target of series [9] is Glucagon receptor (Rattus norvegicus) (UniProt P30082). Described as §3.
Chain of Glucagon receptor (Rattus norvegicus) (P30082 whole entry): as above
Series [10] is described as follows: tmax in dog was determined; range 30-45. The note with it: in vivo.

The IC50 is the midpoint of a concentration-inhibition curve. For orientation: half-life means the time in which the quantity being followed falls by half. A high value points to slow decline. By Ki is commonly meant the dissociation constant of the complex between target and ligand, obtained from inhibition or displacement. Lower therefore signals higher affinity. A word on the bioavailability: it is the share of a dose that reaches the circulation, judged against a reference dose that is usually intravenous. As usually defined, the Tmax is the time at which the peak concentration occurs.

Chain of Glucagon receptor (Homo sapiens, UniProt P47871) (P47871 whole entry): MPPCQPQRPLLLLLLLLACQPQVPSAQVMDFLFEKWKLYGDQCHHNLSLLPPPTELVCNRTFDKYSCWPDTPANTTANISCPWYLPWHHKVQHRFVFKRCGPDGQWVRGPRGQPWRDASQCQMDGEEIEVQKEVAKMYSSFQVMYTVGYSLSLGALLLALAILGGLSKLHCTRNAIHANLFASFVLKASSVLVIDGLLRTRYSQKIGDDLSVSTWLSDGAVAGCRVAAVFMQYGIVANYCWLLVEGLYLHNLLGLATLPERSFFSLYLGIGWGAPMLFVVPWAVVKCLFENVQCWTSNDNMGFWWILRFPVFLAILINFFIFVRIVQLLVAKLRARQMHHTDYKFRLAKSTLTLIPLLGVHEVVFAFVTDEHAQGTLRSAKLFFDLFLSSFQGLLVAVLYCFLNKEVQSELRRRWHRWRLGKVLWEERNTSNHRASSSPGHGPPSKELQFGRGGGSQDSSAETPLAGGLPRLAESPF

In the case of `O=C(N/N=C/c1ccc(CO)c2ccccc12)c1ccc(O)c(Cl)c1Cl`, in series [1], the IC50 turned out to be 53.8 nM. In series [2], this molecule registered a Metabolism (pM min-1 mg-1) of 103.

Molecule `Cc1cc(C)c(C)c(Cn2ccc3c(/C=N/NC(=O)c4ccc(O)c(C#N)c4)cccc32)c1C` showed a half-life in [3] of 66.6 min. Also, the Metabolism in series [4] was 34 pmol/min/mg. In series [5], this molecule showed a Ki of 14 nM. Moreover, the IC50 amounted to 2.3 nM in series [1] and 0.43 nM in series [8]. The bioavailability in series [6] was 15%. The Tmax in series [7] and in series [10] was 30 min in each case. This molecule also had a Kb in series [9] of 0.38 nM.

In the case of `O=C(N/N=C/c1ccc(C(=O)N2CCN(Cc3ccc(Cl)cc3)CC2)c2ccccc12)c1ccc(O)c(Cl)c1`, in [4], the Metabolism was 77 pmol/min/mg. The IC50 in series [1] is 11.3 nM.

Regarding `COc1cc(NC(=O)Cc2cccc(C(F)(F)F)c2)ccc1/C=N/NC(=O)c1ccc(O)c(C#N)c1`, in series [4], the Metabolism turned out to be 51 pmol/min/mg. Besides, in series [1], the IC50 came to 47.8 nM.

In the case of `Cc1cc(C)c(C)c(Cn2ccc3c(/C=N/NC(=O)c4ccc(O)c(Cl)c4)cccc32)c1C`, the Metabolism in [4] was 105 pmol/min/mg. Moreover, the IC50 in [1] was found to be 5.3 nM.

Turning to `CCN(CC)C(=O)Cn1ccc2c(/C=N/NC(=O)c3ccc(O)c(Cl)c3)cccc21`, the Metabolism in [4] is 165 pmol/min/mg. Besides, the IC50 in series [1] was 2540 nM.

In series [4], `CCN(CC)C(=O)c1ccc(/C=N/NC(=O)c2ccc(O)c(Cl)c2)c2ccccc12` showed a Metabolism of 124 pmol/min/mg. Moreover, the IC50 in series [1] was determined as 35.4 nM.

`CCN(CC)C(=O)COc1ccc(/C=N/NC(=O)c2ccc(O)c(Cl)c2)c2ccccc12`: the Metabolism in [4] amounted to 302 pmol/min/mg. Besides, in series [1], the IC50 came out at 49.7 nM.

In series [4], `CCN(CC)C(=O)Cc1ccc(/C=N/NC(=O)c2ccc(O)c(C#N)c2)c2ccccc12` had a Metabolism of 130 pmol/min/mg. Also, the IC50 in series [1] worked out at 16.5 nM.

As for `O=C(N/N=C/c1ccc(OCCNCCc2ccc(Br)cc2)c2ccccc12)c1ccc(O)c(Cl)c1`, the Metabolism in series [4] turned out to be 250 pmol/min/mg. Also, the IC50 in series [1] turned out to be 19.7 nM.
